The structures appear in SMILES notation. Where “and” joins values, the source holds several entries; their conditions need not be identical. Equal values may be shown once. Calls of active or inactive are those of the source.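 Rule for the calls: active = luminescence drop whose fitted half-maximal dose is at or below twice the top valid tested dose; inconclusive = flat fit with 30 to 70% inhibition, or poor fit; inactive = the rest, including signal rises.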

The first test relates to SK-MEL-5 TRPM1-promoter luciferase reporter, 24 h. The experiment in a line: reducers of TRPM1 reporter luminescence – cell-based, SK-MEL-5, dry powder samples, set 3, MITF inhibitor project, dose response (AID 624259).
Conditions: not given
Put shortly:
(§1)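 System: SK-MEL-5 melanoma line with stable TRPM1 promoter–luciferase reporter | Timing: 24 h compound exposure at 37 °C | Detection: SteadyGlo luminescence | Read-out basis: Loss of TRPM1 reporter luminescence | Control set: Parthenolide as positive (inhibition) control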
What is called AC50 is the concentration at which the activity in the assay is half-maximal. In the case of `COc1ccc(C2=C(NC(=O)c3cccc(Cl)c3)C(=O)c3ccccc3C2=O)cc1`, the AC50 is 33.5 µM.

As for `C=CCNC1=C(Cl)C(=O)c2ccccc2C1=O`, the AC50 is 4.57 µM and 4.74 µM.

With `Cc1ccc(C(=O)NC2=C(c3ccc(OC(F)(F)F)cc3)C(=O)c3ccccc3C2=O)o1`, the AC50 is 27.5 µM.

Regarding `C=C1C(=O)OC2C1CC/C(C)=C\CCC1(C)OC21` (stereo not given), the half-maximal activity concentration (AC50) is 7.5 µM.

`C=CCNC1=C(NCCCN2CCOCC2)C(=O)c2ccccc2C1=O`: the AC50 was 8.83 µM.

For `O=C(NC1=C(c2ccccc2)C(=O)c2ccccc2C1=O)c1ccc(Br)cc1`, the AC50 is 18.1 µM.

Consider `C=CCNC1=C(NCCN(CC)CC)C(=O)c2ccccc2C1=O`, for which the half-maximal activity concentration (AC50) is 3.05 µM.

As for `NC1=C(c2ccccc2)C(=O)c2ccccc2C1=O`, the AC50 was 14.5 µM.

As for `CC(=O)NC1=C(c2ccccc2)C(=O)c2ccccc2C1=O`, the AC50 was 8.08 µM.

For the molecule `CCN1CCN(C2=C(NS(=O)(=O)c3cccs3)C(=O)c3ccccc3C2=O)CC1`, the AC50 is 6.16 µM.

On to `O=C1C(NS(=O)(=O)c2ccc(Br)cc2)=C(N2CCCCC2)C(=O)c2ccccc21`, for which the half-maximal activity concentration (AC50) was 20.1 µM.

As for `CC(=O)NC1=C(c2ccc(Cl)cc2)C(=O)c2ccccc2C1=O`, the concentration at half-maximal activity (AC50) was 8 µM.

In the case of `CCN1CCN(C2=C(NC(=O)c3ccccc3)C(=O)c3ccccc3C2=O)CC1`, the AC50 was 1.27 µM.

Turning to `O=C(NC1=C(c2ccccc2)C(=O)c2ccccc2C1=O)c1ccco1`, the AC50 was 9.91 µM.

On to `Cc1ccc(C(=O)NC2=C(c3ccccc3)C(=O)c3ccccc3C2=O)o1`, for which the AC50 is 9.24 µM.

For the molecule `CC(=O)NC1=C(c2ccc(Oc3ccccc3)cc2)C(=O)c2ccccc2C1=O`, the AC50 was 28.1 µM.

Regarding `O=C(NC1=C(c2ccc(OC(F)(F)F)cc2)C(=O)c2ccccc2C1=O)c1ccco1`, the AC50 was 31.1 µM.

Take `CN1CCN(C2=C(NC(=O)c3ccccc3)C(=O)c3ccccc3C2=O)CC1`: the half-maximal activity concentration (AC50) was 1.13 µM.

As for `CC(=O)NC1=C(c2ccc3c(c2)oc2ccccc23)C(=O)c2ccccc2C1=O`, the AC50 was 5.89 µM.

For `O=C1C(NS(=O)(=O)c2ccc(Br)cc2)=C(N2CCSCC2)C(=O)c2ccccc21`, the AC50 was 35.5 µM.

Turning to `O=C1C(NS(=O)(=O)c2cccs2)=C(N2CCOCC2)C(=O)c2ccccc21`, the AC50 was 14.9 µM.

With `O=C(NC1=C(c2ccc(OC(F)(F)F)cc2)C(=O)c2ccccc2C1=O)c1ccccc1`, the AC50 was 31.3 µM.

As for `O=C(NC1=C(N2CCOCC2)C(=O)c2ccccc2C1=O)c1ccccc1`, the AC50 is 11.1 µM.

Take `O=C(NC1=C(c2ccccc2)C(=O)c2ccccc2C1=O)c1ccccc1`: the AC50 is 10.5 µM.

On to `O=C(NC1=C(c2ccc(OC(F)(F)F)cc2)C(=O)c2ccccc2C1=O)c1ccccc1F`, for which the AC50 was 34.7 µM.

On to `O=C(NC1=C(N2CCSCC2)C(=O)c2ccccc2C1=O)c1ccccc1`, for which the half-maximal activity concentration (AC50) is 5.8 µM.

Regarding `CCN1c2ccccc2NC2N=C(OC)C(c3ccccc3)C21` (stereo not given), the AC50 is 4.27 µM.

On to `O=C1C(Nc2ccccc2)=C(N2CCOCC2)C(=O)c2ccccc21`, for which the AC50 was 8.43 µM.

`C=CCNC1=C(N2CCCCC2)C(=O)c2ccccc2C1=O`: the AC50 is 0.722 µM.

Turning to `CCN1CCN(C2=C(NS(=O)(=O)c3ccc(Br)cc3)C(=O)c3ccccc3C2=O)CC1`, the AC50 was 12.6 µM.

On to `CN1CCN(C2=C(NS(=O)(=O)c3ccc(Br)cc3)C(=O)c3ccccc3C2=O)CC1`, for which the half-maximal activity concentration (AC50) is 2.07 µM.

`COc1ccc(C2=C(NC(=O)c3ccc(Cl)cc3)C(=O)c3ccccc3C2=O)cc1`: the AC50 is 33.6 µM.

As for `O=C(NC1=C(Cl)C(=O)c2ccccc2C1=O)c1ccccc1`, the AC50 was 1.1 µM.

`O=C(CNc1cccc2ccccc12)N/N=C/c1ccc([N+](=O)[O-])o1`: the AC50 was 3.08 µM.

In the case of `Cc1nc2ccccc2n1/N=C/c1ccc([N+](=O)[O-])s1`, the AC50 was 3.29 µM.

With `C=CCNC1=C(N2CCSCC2)C(=O)c2ccccc2C1=O`, the half-maximal activity concentration (AC50) was 3.98 µM.

In the case of `C=CCNC1=C(N2CCOCC2)C(=O)c2ccccc2C1=O`, the AC50 was 3.46 µM.

Consider `C=CCNC1=C(N2CCN(C)CC2)C(=O)c2ccccc2C1=O`, for which the AC50 was 7.93 µM.

On to `COc1cccc(C2=C(NC(=O)c3ccccc3)C(=O)c3ccccc3C2=O)c1`, for which the AC50 was 32 µM.

`COc1ccc(C2=C(NC(=O)c3cccc(OC)c3)C(=O)c3ccccc3C2=O)cc1`: the AC50 was 17.5 µM.

Consider `O=C(NC1=C(c2ccc(OC(F)(F)F)cc2)C(=O)c2ccccc2C1=O)c1ccc(Br)cc1`, for which the AC50 was 35.1 µM.

For the molecule `COc1ccc(S(=O)(=O)N(C(C)=O)c2ccc(OC(C)=O)c3ccccc23)cc1[N+](=O)[O-]`, the AC50 is 11.5 µM.

With `O=C1C(NS(=O)(=O)c2ccc(Br)cc2)=C(N2CCOCC2)C(=O)c2ccccc21`, the AC50 was 13.2 µM.

As for `COc1ccc(C2=C(NC(C)=O)C(=O)c3ccccc3C2=O)cc1`, the AC50 is 6.89 µM.

On to `C=CCNC1=C(NS(=O)(=O)c2ccc(Br)cc2)C(=O)c2ccccc2C1=O`, for which the AC50 is 22.9 µM.

Consider `COc1ccc(C(=O)NC2=C(c3ccc(OC)cc3)C(=O)c3ccccc3C2=O)cc1`, for which the AC50 was 11.9 µM.

Regarding `COc1cccc(-c2cc(C(=O)NC3=C(Cl)C(=O)c4ccccc4C3=O)ccc2OC)c1`, the AC50 is 10.4 µM.

For `COc1ccc(C(=O)NC2=C(c3ccccc3)C(=O)c3ccccc3C2=O)cc1`, the AC50 was 14.7 µM.

On to `COc1ccc(C2=C(NC(=O)c3ccccc3Cl)C(=O)c3ccccc3C2=O)cc1`, for which the AC50 is 11.8 µM.

Turning to `CC(=O)NC1=C(c2cccc(Cl)c2)C(=O)c2ccccc2C1=O`, the AC50 was 7.59 µM.

In the case of `CN1CCN(C2=C(NS(=O)(=O)c3cccs3)C(=O)c3ccccc3C2=O)CC1`, the AC50 was 2.69 µM.

`CC1CCN(CC(CS(=O)(=O)c2ccc([N+](=O)[O-])cc2)N2CCC(C)CC2)CC1` (stereo not given): the AC50 is 14.2 µM.

Regarding `C=CCNC1=C(NCCCN(CC)CC)C(=O)c2ccccc2C1=O`, the AC50 was 5.77 µM.

Regarding `C=CCNC1=C(N2CCN(CC)CC2)C(=O)c2ccccc2C1=O`, the AC50 was 11.3 µM.

System in another test: not listed separately
Described as above. To be noted: SK-MEL-5 TRPM1-promoter luciferase reporter, 24 h; at 35 µM (top of the series). The method in brief:
as §1
Regarding `COc1ccc(C2=C(NC(=O)c3ccccc3OC)C(=O)c3ccccc3C2=O)cc1`, the activity change, negative = inhibition was 14.6% (inactive).

`O=C(NC1=C(c2ccc(Oc3ccccc3)cc2)C(=O)c2ccccc2C1=O)c1ccccc1`: the activity change, negative = inhibition is 17.5% (inactive).

On to `COc1ccc(C(=O)NC2=C(c3ccc(OC(F)(F)F)cc3)C(=O)c3ccccc3C2=O)cc1`, for which the activity change, negative = inhibition is -7.11% (inactive).

As to `COc1ccc(C2=C(NC(=O)c3ccc4ccccc4c3)C(=O)c3ccccc3C2=O)cc1`, the activity change, negative = inhibition is 24.2% (inactive).

Regarding `COc1ccc(C2=C(NC(=O)c3ccc(OC)cc3-c3cccc(OC)c3)C(=O)c3ccccc3C2=O)cc1`, the activity change, negative = inhibition is 25.2% (inactive).

For `C=CCNC1=C(NCC=C)C(=O)c2ccccc2C1=O`, the activity change, negative = inhibition was -10.6% (inactive).
